From ChEMBL document CHEMBL1146983, “The design and synthesis of human branched-chain amino acid aminotransferase inhibitors for treatment of neurodegenerative diseases” (Bioorg Med Chem Lett, 2006)

target: T1, Branched-chain-amino-acid aminotransferase, cytosolic (Homo sapiens, UniProt P54687); assay: Inhibition of human BCATc
T1 sequence (P54687 whole entry): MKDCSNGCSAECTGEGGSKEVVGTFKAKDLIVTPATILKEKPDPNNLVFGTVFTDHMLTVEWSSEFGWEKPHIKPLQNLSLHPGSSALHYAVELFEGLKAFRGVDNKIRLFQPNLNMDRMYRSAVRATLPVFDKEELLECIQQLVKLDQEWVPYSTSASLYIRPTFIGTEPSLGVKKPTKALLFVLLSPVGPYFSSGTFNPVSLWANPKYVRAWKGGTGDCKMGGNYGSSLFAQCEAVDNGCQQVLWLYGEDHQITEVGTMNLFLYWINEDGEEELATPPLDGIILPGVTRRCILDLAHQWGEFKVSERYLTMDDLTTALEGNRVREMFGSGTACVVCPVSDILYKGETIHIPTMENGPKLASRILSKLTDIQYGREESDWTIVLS
Outline: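 Recombinant hBCATc (E. coli-expressed, purified; 50-100 nM) coupled to saturating purified bovine liver GDH. Mix: 25 mM NaPi pH 7.8, 0.75 mM L-leucine, 0.5 mM α-ketoglutarate, 10 μM pyridoxal phosphate, 1 mM NAD+, 4 mM ADP, 2 mM DTT, 12.5 mM EDTA, 1% DMSO final. 37 °C; A340 read over 20 min. IC50 from 8 to 10 point curves.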

Compared with `Cc1cccc(S(=O)(=O)NNC(=O)c2cc3cc(Cl)ccc3o2)c1`, `O=C(NNS(=O)(=O)c1ccccc1)c1cc2cc(Cl)ccc2o1` is 3.5-fold higher in IC50: 1.2 µM for the first, 4.2 µM for the second. The first is the more potent here.

Going from `O=C(NNS(=O)(=O)c1cccc(Cl)c1)c1cccc2c1oc1ccccc12` to `Cc1cccc(S(=O)(=O)NNC(=O)c2cccc3c2oc2ccccc23)c1`, the IC50 falls from over 35 µM to 2.8 µM. The second is the more potent here.

Compared with `COc1ccc2[nH]c(C(=O)NNS(=O)(=O)c3ccccc3)cc2c1`, `O=C(NNS(=O)(=O)c1ccccc1)c1cc2cc(Br)ccc2[nH]1` is 3.8-fold lower in IC50: 56.8 µM for the first, 15 µM for the second. The second is the more potent here.

Going from `O=C(NNS(=O)(=O)c1ccccc1)c1cc2ccccc2o1` to `O=C(NNS(=O)(=O)c1ccccc1)c1cc2cc(Br)ccc2o1`, the IC50 falls from 18.3 µM to 2.5 µM (7.3-fold). The second is the more potent here.

Compared with `Cc1ccccc1S(=O)(=O)NNC(=O)c1cc2cc(Cl)ccc2[nH]1`, `O=C(NNS(=O)(=O)c1ccccc1Cl)c1cc2cc(Cl)ccc2o1` is 4.9-fold higher in IC50: 1.16 µM for the first, 5.7 µM for the second. The first is the more potent here.

Going from `O=C(NNS(=O)(=O)c1ccccc1)c1cnc2ccccc2c1` to `O=C(NNS(=O)(=O)c1ccccc1)c1ccc2ncccc2c1`, the IC50 falls from 33.3 µM to 13.3 µM (2.5-fold). The second is the more potent here.

`O=C(NNS(=O)(=O)c1ccccc1)c1ccc2oc3ccccc3c2c1` and `Cc1ccccc1S(=O)(=O)NNC(=O)c1ccc2oc3ccccc3c2c1` are within 1.5-fold of each other in IC50: 2.35 µM for the first, 3.2 µM for the second.

With `O=C(NNS(=O)(=O)c1ccccc1)c1cc2ccccc2[nH]1` the IC50 was 36 µM.
